Screening results: PubChem BioAssay, several laboratories
Arbovirus anti: antivirals against arbovirus infection. arbovirus infection cell-based antiviral screen. inhibition, % at 10 µM. actives 0.37% (n = 200,000); in the data active means inhibition above about 30%
Lmaj promast: reduces viability of Leishmania major promastigotes | resazurin fluorescence viability | inhibition, % at 10 µM | actives 9% (n = 200,000) | AID 1063;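 further: promastigotes grown with compound for 44 hours at 28 °C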
CHOP inhibitor: CHOP inhibition in unfolded protein response; CHO-K1 CHOP-promoter luciferase, tunicamycin-induced, 15-18 h; inhibition, % at 10 µM; actives 3.8% (n = 220,000); AID 2732;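 active means compounds that reduced the stress-induced luciferase reporter signal by more than about 70% of percent inhibition, limit read from the data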;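 further: 0% = tunicamycin plus vehicle and 100% = wells without tunicamycin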
PKD1 kinase inh: blocks activity of human protein kinase D1 | Q15139 | PKD1 kinase fluorescence polarization assay | inhibition, % (test concentration not listed) | actives 0.056% (n = 200,000) | AID 797
Target sequence (Q15139 whole entry, looked up): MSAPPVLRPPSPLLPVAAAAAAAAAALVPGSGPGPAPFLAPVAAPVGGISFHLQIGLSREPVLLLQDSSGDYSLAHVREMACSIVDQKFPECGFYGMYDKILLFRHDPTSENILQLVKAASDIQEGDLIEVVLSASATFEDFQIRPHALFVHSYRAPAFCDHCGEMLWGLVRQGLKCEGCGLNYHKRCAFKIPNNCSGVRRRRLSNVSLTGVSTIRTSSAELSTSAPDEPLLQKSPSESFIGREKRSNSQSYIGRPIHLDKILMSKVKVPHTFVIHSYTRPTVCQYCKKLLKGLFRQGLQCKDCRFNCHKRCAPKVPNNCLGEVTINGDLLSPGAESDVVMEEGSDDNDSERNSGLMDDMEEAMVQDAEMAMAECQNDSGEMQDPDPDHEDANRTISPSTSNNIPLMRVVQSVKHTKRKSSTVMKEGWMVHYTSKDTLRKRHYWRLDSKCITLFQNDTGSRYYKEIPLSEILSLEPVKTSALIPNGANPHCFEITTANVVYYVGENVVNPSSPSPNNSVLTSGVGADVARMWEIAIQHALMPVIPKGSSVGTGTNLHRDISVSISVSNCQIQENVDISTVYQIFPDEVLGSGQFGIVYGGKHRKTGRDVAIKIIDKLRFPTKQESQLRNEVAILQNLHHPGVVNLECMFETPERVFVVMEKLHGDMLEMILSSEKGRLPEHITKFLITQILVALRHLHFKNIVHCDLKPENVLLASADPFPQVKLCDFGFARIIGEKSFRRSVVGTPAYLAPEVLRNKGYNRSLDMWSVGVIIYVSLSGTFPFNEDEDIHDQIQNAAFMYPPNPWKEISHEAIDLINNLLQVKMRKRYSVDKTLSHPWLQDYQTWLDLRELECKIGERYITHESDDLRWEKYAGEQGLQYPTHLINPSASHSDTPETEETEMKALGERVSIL
Wee1 degr inh: human Wee1 degradation inhibition, primary screen. P30291. HeLa Luc-Wee1K328M stability, luciferase luminescence; 100% = proteasome inhibitor MG132 effect. reporter increase, % at 5 µM. actives 1.2% (n = 220,000). AID 1321;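 active means activation above the mean of all tested compounds plus 3 SD, set per screening run, cut at about 8.8% in these data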;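 further: cells exposed to compound for 20 h before luminescence read; 0% = DMSO alone and 100% = MG132 at 30 µM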
Rad51 HR inh: blocks human Rad51 in homologous recombination; inhibition, % at 10 µM; Q06609; actives 0.085% (n = 200,000); hRad51 DNA strand exchange, fluorescence dequenching;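 active means inhibition above 40% at the single screening dose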;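 further: 0% = DMSO control wells and 100% = blanks with heterologous ssDNA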
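Test system – preformed human Rad51 ssDNA filaments · Reagent – Donor/quencher-labelled 47-bp dsDNA substrate · Incubation – 37 °C 15-min filament assembly, 30-min compound preincubation, 15-min exchange · Signal – FRET fluorescence dequenching, excitation 485 nm, emission 520 nm · Read-out – percent inhibition from fluorescence, normalised to plate control and blank means · Benchmarks – plate control and blank wells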
Wee1 degr conf: human Wee1 degradation inhibition, confirmation. shares compounds with Wee1 degr inh. actives 4% (n = 1,100). activation, % at 5 µM. HeLa Luc-Wee1K328M degradation, luminescence; vehicle 0%, proteasome-blocked wells 100%. AID 1410; in the data active means activation above about 8.9%
Numbers without * were called inactive; x = no result shown. This is a sample that favours compounds with a hit; in the whole collection about 12% have one here. Unless noted, no stated cut-off is given here; in the data, active means inhibition above about 50%; inactive means the rest.

SMILES | Arbovirus anti | Lmaj promast | CHOP inhibitor | PKD1 kinase inh | Wee1 degr inh | Rad51 HR inh | Wee1 degr conf
COc1cc(C2Nc3cc(Cl)c(S(N)(=O)=O)cc3S(=O)(=O)N2)cc(OC)c1OC (stereo unspecified) | -4 | -2 | 14 | 12 | 12* | 2 | -1
COc1ccccc1CNC(=O)C1(NC(=O)Nc2ccc(C)cc2)CCCCC1 | 0 | 13 | 21 | 0 | 11* | -2 | 1
Cc1nc(N2CCN(C(=O)c3ccco3)CC2)c2oc3ccccc3c2n1 | x | x | x | x | x | -5 | x
Cc1ccc(NC(=S)N2CCCC(O)C2)cc1 (stereo unspecified) | 5 | -3 | 1 | -1 | 14* | -6 | 2
Cc1cc(C)nc(NS(=O)(=O)c2ccc(N/C=C/C(=O)c3ccc(Cl)cc3)cc2)n1 | 0 | 58* | 92* | 11 | 14* | 7 | 0
O=C1NC[C@@H](Cc2ccc(O)cc2)N(CCc2cccc3ccccc23)C1=O | x | x | -1 | x | x | -3 | x
CC(C)=CCN1CCN(Cc2ccc(Sc3nncn3C)o2)CC1CCO (stereo unspecified) | 3 | -1 | 25 | -9 | 0 | 2 | x
CC(C)NS(=O)(=O)c1ccc(OCC(=O)N2CCc3ccccc3C2)cc1 | 5 | -3 | 74* | -6 | 13* | x | 3
O=C(N/N=C/c1ccco1)c1cc(=O)[nH]c2ccccc12 | 9 | -7 | 7 | 1 | 28* | 1 | 0
COc1ccc(CN2CCN(C(=O)c3ccc4nc(N5CCOCC5)sc4c3)CC2)c(OC)c1OC | -1 | 6 | 11 | -8 | -1 | 2 | x
Cc1ccc(Cl)cc1-n1c(=O)cc(N2CCN(C(=O)c3ccco3)CC2)[nH]c1=O | 2 | -8 | -14 | -8 | 14* | -4 | -1
Cc1ccc(NC(=O)c2ccco2)c(NC(=O)C2CCCO2)c1 (stereo unspecified) | 1 | -2 | 6 | -1 | -2 | 8 | x
Nc1cccc2c1C(=O)N(C(=O)c1ccco1)C2=O | x | x | 0 | x | -3 | 1 | x
Cc1ccc(Cl)c(OC(=O)Cn2cnc3c2c(=O)n(C)c(=O)n3C)c1 | 0 | -3 | -10 | -2 | 1 | -2 | x
O=S1(=O)CC2NC(=S)N(c3cccc(Br)c3)C2C1 (stereo unspecified) | x | x | -6 | x | -1 | x | x
Cn1c(=O)c2c(ncn2CCCc2ccccc2)n(C)c1=O | 3 | 1 | 11 | -11 | 12* | 2 | 2
CN(C)CCCNC(=O)/C(=C\c1ccc(-c2cccc([N+](=O)[O-])c2)o1)NC(=O)c1ccccc1 | -21 | 0 | 30 | 1 | 0 | -5 | x
COc1ccc(/C=C/C(=O)O/N=C(\N)c2ccccc2)cc1OC | 15 | 4 | 0 | 11 | 17* | 7 | 0
S=C(NCCN1CCOCC1)Nc1cccc(Cl)c1 | 15 | 4 | 21 | -2 | 15* | 23 | -1
COc1ccc2c(=O)c(-c3ccccc3)coc2c1 | -5 | -6 | 57 | -2 | 9.9* | 6 | 4
Cc1ccc2c(c1)/C(=N/OS(=O)(=O)c1ccccc1)CCS2 | x | -9 | x | -9 | -2 | -2 | x
CC(C)CCN1CCN(Cc2ccc(C#CC(C)(C)O)s2)CC1CCO (stereo unspecified) | -9 | 3 | 8 | 1 | 11* | -6 | 1
CCOc1ccccc1NC(=O)Nc1cnccn1 | 5 | 0 | 29 | 3 | 17* | 4 | 2
CCOc1cc(CN2CCSCC2)ccc1O | 2 | 20 | 23 | -13 | 3 | -8 | x
CC1=NCCN1CCNC(=O)Nc1ccc(C(C)(C)C)cc1 | x | x | 6 | x | 15* | 18 | 0
SMILES | Arbovirus anti | Lmaj promast | CHOP inhibitor | PKD1 kinase inh | Wee1 degr inh | Rad51 HR inh | Wee1 degr conf
O=C(CCC(=O)Nc1nnc(C2CCCCC2)s1)NCC1CCCO1 (stereo unspecified) | 12 | 0 | 16 | 0 | 16* | -4 | 2
COc1ccc(C(=O)N[C@H](C(=O)N2CCN(c3ccccc3F)CC2)C(C)C)cc1 | 2 | 10 | 47 | 5 | -3 | 15 | x
C(=C\c1ccco1)/c1nc2ccccc2[nH]1 | -18 | 12 | 30 | -3 | 14* | x | 3
Cc1ccc(NNC(=O)Nc2ccc(Cl)cc2)nn1 | x | x | 0 | x | 2 | 25 | x
O=C(COc1ccc(CO)cc1Cl)Nc1ccc(F)cc1 | 17 | 0 | 33 | 2 | 16* | 4 | -5
CC1(C)CC(=O)c2cnc(N3CCc4ccccc43)nc2C1 | x | x | -17 | x | 4 | 5 | x
CCc1nnc(NC(=O)C2c3ccccc3Oc3ccccc32)s1 | -5 | -8 | 16 | -5 | 3 | 5 | x
CCOC(=O)c1c(Nc2ccccc2OCCOC)n[nH]c1C | x | x | 11 | x | 11* | -8 | 0
CN(/N=C/c1c[nH]c2ccccc12)c1cnn(-c2ccc(F)c(Cl)c2)c(=O)c1Cl | -7 | 6 | 67 | -7 | -1 | -6 | x
O=C(Nc1ccon1)c1cccc(S(=O)(=O)N2CCCC2)c1 | 0 | -1 | 37 | 7 | 29* | -7 | -1
O=c1cc(CSCc2ccc(Cl)cc2)[nH]c(=O)[nH]1 | x | x | 0 | x | 3 | -1 | x
CCN(CC(=O)Nc1ccc(OC)c(Cl)c1)CC(=O)NC(C)C | 12 | -6 | 40 | 4 | -1 | 1 | x
COc1ccc(Nc2nc(S(=O)(=O)c3ccc(C)cc3)c(Cl)s2)cc1 | -23 | 46 | 70 | -3 | 11* | -4 | 2
O=C(CCC(=O)N(CC(=O)NC1CCCC1)C1CCCCC1)Nc1ccccn1 | 6 | -4 | -6 | -2 | -3 | 1 | x
COc1c(Br)cc(C(N)=O)cc1OCc1ccccc1 | -7 | 49 | -9 | 2 | -2 | x | x
CC(=O)c1ccccc1OC(=O)CCN1C(=O)c2ccccc2C1=O | -3 | -6 | 16 | -5 | -2 | 12 | x
COc1ccc(Br)cc1CNC(=O)CCCc1cn(C)c2ccccc12 | -1 | -2 | 13 | -8 | 11* | x | -4
Cc1nn(C)c(C)c1/C=N/NC(=O)c1csc2ccccc12 | -14 | -3 | 34 | -7 | 2 | 3 | x
